Source: PubChem
Sampled rows, rich in hits. Any-hit rate of the full collection: about 2.1%.
aSyn 5UTR inh: MLPCN primary screen, SNCA 5' untranslated region. alpha-synuclein 5'UTR reporter, inhibitor activity. inhibition, % (tested at 7.5 µM). 0.82% of 300,000 active. AID 1813; in the data active means inhibition above about 60%; inconclusive means no clear call, values can overlap the other calls;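 further: H4 neuroglioblastoma cells stably carrying SNCA 5'UTR luciferase fusion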
PAX8 reporter: inhibitors of PAX8 transcriptional activity in RMG-I cells. RMG-I TPO-luciferase reporter, SteadyGlo, 24 h. 1.2% of 360,000 active. inhibition, % at 12.6 µM;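 active means mean replicate inhibition at least 60% with every replicate also reaching 60%; inconclusive means only one of the two criteria is met; inactive means mean below 60% and not all replicates reaching 60%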;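 further: luciferase light reporting Pax8 driven TPO promoter activity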
FN deposit inh: fibronectin deposition inhibition. AH1F fibroblasts, Alexa488-fibronectin deposition fluorescence, overnight. inhibition, % at 12.6 µM. 0.086% of 350,000 active. AID 743247;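 active means mean inhibition across replicates of 30% or more, regardless of how many single replicates reach that level; inconclusive means mean under 30% yet at least half of replicates reach 30%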
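Material: AH1F fibroblasts assembling fluorescent fibronectin matrix; amount: 10000 AH1F cells/well; medium: DMEM, 2% serum; reagent: Alexa488-fibronectin, 24 nM final in well; dosing: single compound dose, delivered by pin transfer; incubation: 1 h adhesion, overnight exposure; detection: fluorescence after three HBSS washes, excitation 485 nm, emission 525 nm; measure: fibronectin deposition inhibition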
Shn3 inh set2: Schnurri-3 reporter inhibition in Clone20 osteoblasts; Clone20 osteoblast Shn3 3'UTR firefly luciferase, 24 h; inhibition, % at 12.5 µM; 0.52% of 360,000 active; AID 588674;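 active means mean inhibition of at least 75% with every replicate also reaching 75%; inconclusive means mean inhibition at least 75% but some replicate below; inactive means mean inhibition below 75%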
LMP1 NFkB inh: inhibitors of Epstein-Barr LMP1-induced NF-kappaB reporter; LMP1-induced NF-kappaB luciferase reporter cells, luminescence; inhibition, % at 12.5 µM; 0.69% of 350,000 active; AID 504558; in the data active means inhibition above about 41%; inconclusive means no clear call, values can overlap the other calls
EWS-Fli block: inhibitors of EWS/Fli oncoprotein transcriptional activity | A673 NR0B1-luciferase reporter, viability-normalised | inhibition, % at 12.6 µM | 0.67% of 350,000 active;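 active means mean inhibition of at least 50% after viability correction, with every replicate also passing that limit; inconclusive means mean reaches 50% but only one of two replicates passes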;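 further: firefly luciferase signal divided by Alamar Blue viability fluorescence both relative to DMSO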
Each line names hits and unclear results; the compound was inactive in the other large screens.

COc1ccc(S(=O)(=O)Nc2ccc3c(c2)C(=O)N([C@@H](C)CO)C[C@@H](C)[C@H](CN(C)C(=O)Nc2ccc4c(c2)OCO4)OCCCC[C@H](C)O3)cc1	none (no result: aSyn 5UTR inh, Shn3 inh set2, LMP1 NFkB inh)
COc1ccccc1Nc1c2c(nc3ccccc13)CCC2	EWS-Fli block 62
CN(C)S(=O)(=O)c1cccc(NC(=S)N/N=C/c2cc(Br)ccc2O)c1	aSyn 5UTR inh 69, PAX8 reporter inconclusive, Shn3 inh set2 91, LMP1 NFkB inh 49
C=CCn1cc(/C=C/c2cc[n+](C)cc2)c2ccccc21	PAX8 reporter 93
CN(C)C(=O)c1cccc(-c2ccc(C3[C@@H]4CN(C(=O)c5cnccn5)C[C@H]3N4)cc2)c1 (stereo partly specified)	none (no result: aSyn 5UTR inh, Shn3 inh set2, LMP1 NFkB inh)
CCOc1ccc(NS(=O)(=O)c2cc(C(=O)NCCN3CCOCC3)ccc2C)cc1	Shn3 inh set2 92 (no result: aSyn 5UTR inh)
O=C(C[C@@H]1C=C[C@H](NC(=O)Nc2ccc3c(c2)OCO3)[C@@H](CO)O1)NCc1ccc(F)cc1	none (no result: aSyn 5UTR inh, FN deposit inh, Shn3 inh set2, LMP1 NFkB inh)
CCC(C)(C)NC(=O)c1cc(C(=O)OC)cc([N+](=O)[O-])c1	none (no result: EWS-Fli block)
COc1ccc(NC(=O)Nc2ccc3c(c2)[C@@H]2C[C@H](CC(=O)N[C@@H](C)c4ccccc4)O[C@H](CO)[C@@H]2O3)cc1	none (no result: aSyn 5UTR inh, PAX8 reporter, Shn3 inh set2, LMP1 NFkB inh)
COc1ccc(NC(=O)/C(Cl)=C(/Cl)S(=O)Cc2ccccc2)cn1 (stereo unspecified)	aSyn 5UTR inh 121, Shn3 inh set2 97, LMP1 NFkB inh 83 (no result: PAX8 reporter, FN deposit inh, EWS-Fli block)
CCNC(=O)C[C@@H]1CC[C@H]2[C@@H](COc3ccc(NC(=O)Nc4cccc(F)c4)cc3C(=O)N2C)O1	none (no result: aSyn 5UTR inh, Shn3 inh set2, LMP1 NFkB inh)
C[C@@H]1CN([C@@H](C)CO)C(=O)c2cccc(NC(=O)NC3CCCCC3)c2O[C@@H]1CN(C)Cc1ccc2c(c1)OCO2	none (no result: aSyn 5UTR inh, Shn3 inh set2, LMP1 NFkB inh)
Cc1ccc(/C=C/c2nc3ccccc3c(=O)[nH]2)cc1	aSyn 5UTR inh 68, LMP1 NFkB inh 45, EWS-Fli block 70
Cc1ccc2nc(SCC(=O)Nc3ccccc3N3CCOCC3)c(C#N)cc2c1	none (no result: PAX8 reporter, FN deposit inh, EWS-Fli block)
O=[N+]([O-])c1ccc(Cl)cc1C=NNc1ccccn1	none (no result: aSyn 5UTR inh)
N#C[C@@H]1[C@@H](c2ccc(C#CC3CCCC3)cc2)[C@H](CO)N1C(=O)Nc1ccc(F)cc1	none (no result: aSyn 5UTR inh, Shn3 inh set2, LMP1 NFkB inh)
CN(/N=C/c1cc(Br)cc(Br)c1O)c1cccc(C(F)(F)F)n1	aSyn 5UTR inh 70
CN(Cc1ccccc1)C(=O)c1[nH]cnc1C(=O)NCCCCCNC(=O)OC(C)(C)C	none (no result: aSyn 5UTR inh)
COc1ccc(C=C2c3ccccc3C(=O)c3ccccc32)c(OC)c1	aSyn 5UTR inh 98, EWS-Fli block 52
O=S(=O)(c1ccc(F)c(F)c1F)N1CCN(c2ncnc3sccc23)CC1	Shn3 inh set2 inconclusive (no result: aSyn 5UTR inh)
COc1cccc(/C=N/Nc2cc(N3CCOCC3)ncn2)c1O	aSyn 5UTR inh 72
C[C@H](CO)N1C[C@H](C)[C@@H](CN(C)C(=O)Nc2cccc3ccccc23)OCCCC[C@H](C)Oc2ccc(NS(=O)(=O)c3ccccc3)cc2C1=O	none (no result: aSyn 5UTR inh, Shn3 inh set2, LMP1 NFkB inh)
O=C(N/N=C/c1cccnc1)c1cc(-c2cccs2)nc2ccccc12	LMP1 NFkB inh 58 (no result: EWS-Fli block)
O=C1C=CC(=O)N1CCCCCCCCCCN1C(=O)C=CC1=O	PAX8 reporter 68, FN deposit inh 44, Shn3 inh set2 93 (no result: aSyn 5UTR inh)
Cc1sc2ncnc(SC(C)C(=O)N3c4ccccc4Sc4ccccc43)c2c1C (stereo unspecified)	EWS-Fli block 90 (no result: FN deposit inh)
CO[C@H](CN(C)S(=O)(=O)c1ccc(Cl)cc1)[C@H](C)CN(C(=O)Nc1ccccc1F)[C@@H](C)CO	none (no result: aSyn 5UTR inh, PAX8 reporter, Shn3 inh set2, LMP1 NFkB inh)
COc1ccc(-n2ncc(Cl)c(Cl)c2=O)cc1	PAX8 reporter 105, Shn3 inh set2 98, EWS-Fli block 55 (no result: LMP1 NFkB inh)
C[C@H](CO)N1C[C@H](C)[C@H](CN(C)C(=O)CC2CC2)Oc2cc(-c3cncnc3)ccc2S1(=O)=O	none (no result: aSyn 5UTR inh, PAX8 reporter, Shn3 inh set2, LMP1 NFkB inh)
Cc1noc(C)c1NC(=O)Nc1ccc2c(c1)C(=O)N([C@@H](C)CO)C[C@@H](C)[C@@H](CN(C)C(=O)Nc1ccc(C(F)(F)F)cc1)OCCCC[C@@H](C)O2	none (no result: aSyn 5UTR inh, Shn3 inh set2, LMP1 NFkB inh)
CC(=O)Nc1ccc(C(=O)CSc2cc(C)c3cccc(C)c3n2)cc1	PAX8 reporter 123
CC(C)C(=O)NC(c1ccc(Cl)cc1Cl)c1ccc2cccnc2c1O (stereo unspecified)	aSyn 5UTR inh 92, Shn3 inh set2 87, LMP1 NFkB inh inconclusive
CN1C(=O)N(C)c2ccc(Br)c3cccc1c23	none
O=C(C[C@H]1C[C@@H]2c3cc(NC(=O)NC4CCCC4)ccc3O[C@@H]2[C@H](CO)O1)NCCc1ccccc1	none (no result: aSyn 5UTR inh, Shn3 inh set2, LMP1 NFkB inh)
C[C@H]1CCCCO[C@H](CN(C)C(=O)Nc2cccc3ccccc23)[C@@H](C)CN([C@@H](C)CO)C(=O)c2cc(NS(=O)(=O)c3ccccc3)ccc2O1	PAX8 reporter 71.6 (no result: aSyn 5UTR inh, Shn3 inh set2, LMP1 NFkB inh)
